The source of these data is ChEMBL document CHEMBL1148407, “Macrocyclic polyamines deplete cellular ATP levels and inhibit cell growth in human prostate cancer cells” (2004).

Assay [1] has as its system DuPro. Put plainly: Macrocycle level in DuPro cells in 3 days after treatment with 0.5 uM concentration of the compound; Macrocycle level measured in per 10 lakh cells. It is filed as functional, Homo sapiens. A digest of the protocol:
(§1)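 Log-phase DuPro cells grown in RPMI 1640 with 10% fetal calf serum were exposed to macrocycle at 0.5–4 μM for 3 or 5 days, harvested with trypsin/EDTA and counted. About 1×10^6 cells were washed in cold PBS, extracted in 2% perchloric acid and sonicated. Supernatant was dansylated (modified for ring NH) and analysed by C-18 HPLC with fluorescence detection. Untreated controls were run per experiment.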

Assay [2] deals with DuPro. Kind of assay: Macrocycle level in DuPro cells in 3 days after treatment with 2 uM concentration of the compound; Macrocycle level measured in per 10 lakh cells. In kind it is functional, Homo sapiens. The method, boiled down:
as §1

Assay [3] relates to DuPro. Kind of assay: Macrocycle level in DuPro cells in 5 days after treatment with 2 uM concentration of the compound; Macrocycle level measured in per 10 lakh cells. It is filed as functional, Homo sapiens. A digest of the protocol:
as §1

For assay [4], the system named is DuPro. Put plainly: Macrocycle level in DuPro cells in 5 days after treatment with 0.5 uM concentration of the compound; Macrocycle level measured in per 10 lakh cells. It is filed as functional, Homo sapiens. The method, boiled down: as §1
In assay [5] the test system is DuPro. Kind of assay: Spermine level in DuPro cells in 3 days after treatment with 0.5 uM concentration of the compound; Sm level measured in per 10 lakh cells. In kind it is functional, Homo sapiens. A digest of the protocol:
as §1

Assay [6] deals with DuPro. Put plainly: Spermidine level in DuPro cells in 5 days after treatment with 0.5 uM concentration of the compound; Spd level measured in per 10 lakh cells. In kind it is functional, Homo sapiens. A digest of the protocol:
as §1

Assay [7] concerns PC-3. Put plainly: Inhibitory effect against growth of PC-3 human prostate cancer cell line. It is filed as functional. The following applies: read-out: ID50 (the source's name). A digest of the protocol: (§2)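 MTT growth assay. Trypsinized cells, 500 per well, seeded and incubated overnight at 37 °C in humidified 95% air/5% CO2. Serial macrocycle dilutions added, each concentration in quadruplicate, buffer controls in the outer columns, 6 days (144 h) of exposure. MTT 5 mg/mL added for 4 h, then overnight lysis in SDS/DMF/acetic acid buffer pH 4.8. Absorbance at 570 nm; ID50 derived.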

Assay [8] concerns DuPro. Kind of assay: Spermidine level in DuPro cells in 5 days after treatment with 1 uM concentration of the compound; Spd level measured in per 10 lakh cells. In kind it is functional, Homo sapiens. The method, boiled down:
as §1

Assay [9] concerns DuPro. Put plainly: Spermidine level in DuPro cells at 5 days after treatment with 2 uM concentration of the compound; Spd level measured in per 10 lakh cells. In kind it is functional, Homo sapiens. The method, boiled down:
as §1

Assay [10] relates to DuPro. Kind of assay: Putrescine level in DuPro cells at 3 days after treatment with 2 uM concentration of the compound; Put level measured in per 10 lakh cells. It is filed as functional, Homo sapiens. The method, boiled down: as §1
The subject of assay [11] is DuPro. Put plainly: Spermidine level in DuPro cells at 3 days after treatment with 2 uM concentration of the compound; Spd level measured in per 10 lakh cells. In kind it is functional, Homo sapiens. A digest of the protocol:
as §1

The subject of assay [12] is DuPro. Put plainly: Putrescine level in DuPro cells in 3 days after treatment with 1 uM concentration of the compound; Put level measured in per 10 lakh cells. It is filed as functional, Homo sapiens. A digest of the protocol:
as §1

The test system of assay [13] is DuPro. Kind of assay: Putrescine level in DuPro cells at 5 days after treatment with 2 uM concentration of the compound; Put level measured in per 10 lakh cells. In kind it is functional, Homo sapiens. A digest of the protocol:
as §1

Assay [14] has as its system DuPro. Put plainly: Spermine level in DuPro cells in 5 days after treatment with 1 uM concentration of the compound; Sm level measured in per 10 lakh cells. In kind it is functional, Homo sapiens. The method, boiled down: as §1
The subject of assay [15] is DuPro. Put plainly: Spermine level in DuPro cells at 5 days after treatment with 2 uM concentration of the compound; Sm level measured in per 10 lakh cells. It is filed as functional, Homo sapiens. A digest of the protocol: as §1
For assay [16], the system named is DuPro. Put plainly: Spermine level in DuPro cells in3 days after treatment with 1 uM concentration of the compound; Sm level measured in per 10 lakh cells. It is filed as functional, Homo sapiens. The method, boiled down:
as §1

The subject of assay [17] is DuPro. Kind of assay: Macrocycle level in DuPro cells at 5 days after treatment with 2 uM concentration of the compound; Macrocycle level measured in per 10 lakh cells. It is filed as functional, Homo sapiens. The method, boiled down: as §1
For assay [18], the system named is DuPro. Put plainly: Spermine level in DuPro cells at 3 days after treatment with 2 uM concentration of the compound; Sm level measured in per 10 lakh cells. It is filed as functional, Homo sapiens. A digest of the protocol: as §1
Assay [19] relates to DuPro. Kind of assay: Spermidine level in DuPro cells in 3 days after treatment with 1 uM concentration of the compound; Spd level measured in per 10 lakh cells. It is filed as functional, Homo sapiens. The method, boiled down: as §1
Assay [20] concerns DuPro. Put plainly: Macrocycle level in DuPro cells at 5 days after treatment with 1 uM concentration of the compound; Macrocycle level measured in per 10 lakh cells. It is filed as functional, Homo sapiens. A digest of the protocol:
as §1

The subject of assay [21] is DuPro. Kind of assay: Macrocycle level in DuPro cells at 3 days after treatment with 2 uM concentration of the compound; Macrocycle level measured in per 10 lakh cells. It is filed as functional, Homo sapiens. A digest of the protocol: as §1
Assay [22] deals with DuPro. Kind of assay: Macrocycle level in DuPro cells at 3 days after treatment with 1 uM concentration of the compound; Macrocycle level measured in per 10 lakh cells. In kind it is functional, Homo sapiens. The method, boiled down:
as §1

Assay [23] deals with DuPro. Put plainly: Macrocycle level in DuPro cells in 5 days after treatment with 1 uM concentration of the compound; Macrocycle level measured in per 10 lakh cells. It is filed as functional, Homo sapiens. A digest of the protocol: as §1
Assay [24] deals with DuPro. Put plainly: Macrocycle level in DuPro cells in 3 days after treatment with 1 uM concentration of the compound; Macrocycle level measured in per 10 lakh cells. It is filed as functional, Homo sapiens. A digest of the protocol: as §1
For assay [25], the system named is DuPro. Put plainly: Macrocycle level in DuPro cells in 5 days after treatment with 4 uM concentration of the compound; Macrocycle level measured in per 10 lakh cells. In kind it is functional, Homo sapiens. The method, boiled down: as §1
Assay [26] relates to DuPro. Kind of assay: Macrocycle level in DuPro cells in 3 days after treatment with 4 uM concentration of the compound; Macrocycle level measured in per 10 lakh cells. It is filed as functional, Homo sapiens. A digest of the protocol:
as §1

For assay [27], the system named is DuPro. Put plainly: Inhibitory effect against growth of DuPro human prostate cancer cell line. To be noted: read-out: ID50 (the source's name). It is filed as functional. The method, boiled down: as §2

As to `CCCCCCCCCCCCCC1CC(=O)NCCCNCCCNCCCN1.Cl.Cl.Cl` (stereo unspecified), the Polyamine level is 47.57 nM in assay [1]; 49.07 nM in [2]; 42.34 nM in assay [3]; 35.91 nM in assay [4]; 3 pM in assay [5].

`CCCCCCCCCCCCCC1CC(=O)NCCCNCCCCCNCCCN1.Cl.Cl.Cl` (stereo unspecified): the Polyamine level in assay [1] was found to be 26.96 nM; in [2] it was 17.2 nM; in [3], 10.24 nM; in assay [6] it was 5 pM; in [4], 26.84 nM. In addition, the IC50 in assay [7] is 1140 nM.

For `CCCCCCCCCCCCCC1CC(=O)NCCCNCCCNCCCNCCCN1.Cl.Cl.Cl.Cl` (stereo unspecified), the Polyamine level in assay [8] was found to be 0.014 nM; in assay [9], 0.018 nM; in assay [10] it was 0.02 nM; in assay [11], 0.027 nM; in assay [12], 4 pM; in assay [13] it was 0.011 nM. The Polyamine level in [14] stood at 0.043 nM; in assay [15], 0.053 nM; in assay [16], 0.088 nM; in assay [17], 49.31 nM; in assay [18], 0.094 nM; in assay [19], 0.029 nM. The Polyamine level in assay [20] came out at 46.77 nM; in [21] it was 5.99 nM; in [22], 10.09 nM.

Regarding `CCCCCCCCCCCCCC1CC(=O)NCCCNCCCCNCCCN1.Cl.Cl.Cl` (stereo unspecified), the Polyamine level in assay [2] was 25.07 nM; in assay [23], 17.2 nM; in assay [3], 21.47 nM; in [24] it was 2.79 nM.

In the case of `CCCCCCCCCCCCCC1CC(=O)NCCCNCCCCN1.Cl.Cl` (stereo unspecified), the Polyamine level in assay [25] was found to be 32 nM; in [23], 24 nM; in assay [26], 22.1 nM; in assay [24], 17 nM. Further, the IC50 in assay [27] turned out to be 1800 nM; in assay [7] it was 1700 nM.
